Published values collected from several papers.
Compare with care: the assays were run in different laboratories.

Compound | test | test system | setting | endpoint | value
CC(/C=C/C=C(\C)C(=O)O)=C\C=C\C=C(C)\C=C\C=C(/C)C(=O)O | shake flask | PBS | 2 h, pH 7.4 | logD | 0.7
Cc1c(C(=O)O)ccc2c3n(nc12)[C@@H]1[C@H](C3)N(CC2CC2)[C@@]2(C(=O)Nc3cc(Cl)ccc32)[C@H]1c1cccc(Cl)c1F | – | bovine, serum | – | fraction unbound | 0.045
Cc1ccc(Cn2cc(C(=O)NN)c(=O)c3cc(Oc4ccccc4)ccc32)cc1 | shake flask | PBS | 2 h, pH 7.4 | logD | 2
O=c1ccc2ccc(O)cc2o1 | metabolic stability | rat, liver microsomes | – | scaled CLint | 1030 mL/min/kg
O=c1ccc2ccc(O)cc2o1 | metabolic stability | Sprague-Dawley rat, hepatocytes | 1 µM | hepatocyte CLint | 61 µL/min/10⁶ cells
C[C@H]1Oc2cc(cnc2N)-c2c(nn(C)c2C#N)CN(C)C(=O)c2ccc(F)cc21 | – | bovine, serum | – | fraction unbound | 0.98
CCn1ccc2c([C@](O)(c3cnc(C(F)(F)F)c(Cl)c3)C3CC3)n(C)nc2c1=O | metabolic stability | male Sprague-Dawley rat, hepatocytes | 0.5 µM, pH 7.4 | hepatocyte CLint | 3.3 µL/min/10⁶ cells
C=C(F)C(=O)N1CCN(c2nc(OC[C@@H]3CCCN3C)nc3c2CCN(c2cccc4cccc(Cl)c24)C3)C[C@@H]1CC#N | potentiometric | – | pH 7.4 | logD | 3.6
COc1cc2nc3n(c(=O)c2cc1Cl)CC[C@@H]1[C@@H]3CCCN1CC1COC1 | shake flask | aqueous buffer | 1 h, pH 7.4 | logD | 2.3
CCn1cc(C)c2c([C@H](N)c3ccc(C(F)(F)F)nc3)n(C)nc2c1=O | metabolic stability | male Sprague-Dawley rat, hepatocytes | 0.5 µM, pH 7.4 | hepatocyte CLint | 1.9 µL/min/10⁶ cells
CCOc1ccc2ccc(=O)oc2c1 | metabolic stability | male Sprague-Dawley rat, hepatocytes | 1 µM | hepatocyte CLint | 52.8 µL/min/10⁶ cells
O=C(O)Cc1ccccc1Nc1c(Cl)cccc1Cl | metabolic stability | Sprague-Dawley rat, hepatocytes | 0.5 µM, pH 7.4 | hepatocyte CLint | 66 µL/min/10⁶ cells
Cc1c(N(C)C)ccc2cc(C(=O)NS(=O)(=O)c3ccccc3-c3ccccc3)oc12 | – | – | pH 7.5 | logD | 2.1
COCCc1ccc(OCC(O)CNC(C)C)cc1 (stereo not drawn) | metabolic stability | Sprague-Dawley rat, hepatocytes | 0.5 µM, pH 7.4 | hepatocyte CLint | 35 µL/min/10⁶ cells
O=C1CC[C@H](N2Cc3cc(N4CCN(CC5CCN(c6ccc([C@@H]7c8ccc(O)cc8CC[C@@H]7c7ccccc7)cc6)CC5)CC4)ccc3C2=O)C(=O)N1 | metabolic stability | Sprague-Dawley rat, hepatocytes | 1 µM | hepatocyte CLint | 8.4 µL/min/10⁶ cells
